Laboratory results published in ChEMBL document CHEMBL3286131, “Design, synthesis and systematic evaluation of cytotoxic 3-heteroarylisoquinolinamines as topoisomerases inhibitors” (Eur J Med Chem, 2014).
Values joined by “and” are separate entries in the source; they are usually repeats but may differ in a detail not shown here. Equal entries are not always repeated.

Experiments:
[1] = Cytotoxicity against human MCF10A cells after 2 days; format: cell-based, MCF-10A
Summary of the method: (§1)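 Cells seeded at 2-4 × 10^4 per well in medium with 10% FBS and incubated overnight at 37 °C, 5% CO2. Graded compound concentrations added on day 2. CCK-8 reagent added on day 4 for a further 4 h, absorbance read at 450 nm. IC50 from a four-parameter logistic fit; mean ± S.D. of three experiments run in triplicate.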

[2] = test system: T47D; assay: Cytotoxicity against human T47D cells after 2 days; format: functional, cell-based; summary of the method: as §1
[3] = Cytotoxicity against human HCT15 cells after 2 days; format: functional, cell-based, HCT-15; summary of the method: as §1
[4] = test system: DU-145; assay: Cytotoxicity against human DU145 cells after 2 days; format: functional, cell-based; summary of the method: as §1
[5] = target: DNA topoisomerase 2-alpha (Homo sapiens) (UniProt P11388); assay: Inhibition of human DNA topoisomerase-2a-mediated relaxation of supercoiled DNA pBR322 at 100 uM after 4 hrs using ethidium bromide staining by agarose gel electrophoresis analysis
DNA topoisomerase 2-alpha (Homo sapiens), sequence (P11388 whole entry): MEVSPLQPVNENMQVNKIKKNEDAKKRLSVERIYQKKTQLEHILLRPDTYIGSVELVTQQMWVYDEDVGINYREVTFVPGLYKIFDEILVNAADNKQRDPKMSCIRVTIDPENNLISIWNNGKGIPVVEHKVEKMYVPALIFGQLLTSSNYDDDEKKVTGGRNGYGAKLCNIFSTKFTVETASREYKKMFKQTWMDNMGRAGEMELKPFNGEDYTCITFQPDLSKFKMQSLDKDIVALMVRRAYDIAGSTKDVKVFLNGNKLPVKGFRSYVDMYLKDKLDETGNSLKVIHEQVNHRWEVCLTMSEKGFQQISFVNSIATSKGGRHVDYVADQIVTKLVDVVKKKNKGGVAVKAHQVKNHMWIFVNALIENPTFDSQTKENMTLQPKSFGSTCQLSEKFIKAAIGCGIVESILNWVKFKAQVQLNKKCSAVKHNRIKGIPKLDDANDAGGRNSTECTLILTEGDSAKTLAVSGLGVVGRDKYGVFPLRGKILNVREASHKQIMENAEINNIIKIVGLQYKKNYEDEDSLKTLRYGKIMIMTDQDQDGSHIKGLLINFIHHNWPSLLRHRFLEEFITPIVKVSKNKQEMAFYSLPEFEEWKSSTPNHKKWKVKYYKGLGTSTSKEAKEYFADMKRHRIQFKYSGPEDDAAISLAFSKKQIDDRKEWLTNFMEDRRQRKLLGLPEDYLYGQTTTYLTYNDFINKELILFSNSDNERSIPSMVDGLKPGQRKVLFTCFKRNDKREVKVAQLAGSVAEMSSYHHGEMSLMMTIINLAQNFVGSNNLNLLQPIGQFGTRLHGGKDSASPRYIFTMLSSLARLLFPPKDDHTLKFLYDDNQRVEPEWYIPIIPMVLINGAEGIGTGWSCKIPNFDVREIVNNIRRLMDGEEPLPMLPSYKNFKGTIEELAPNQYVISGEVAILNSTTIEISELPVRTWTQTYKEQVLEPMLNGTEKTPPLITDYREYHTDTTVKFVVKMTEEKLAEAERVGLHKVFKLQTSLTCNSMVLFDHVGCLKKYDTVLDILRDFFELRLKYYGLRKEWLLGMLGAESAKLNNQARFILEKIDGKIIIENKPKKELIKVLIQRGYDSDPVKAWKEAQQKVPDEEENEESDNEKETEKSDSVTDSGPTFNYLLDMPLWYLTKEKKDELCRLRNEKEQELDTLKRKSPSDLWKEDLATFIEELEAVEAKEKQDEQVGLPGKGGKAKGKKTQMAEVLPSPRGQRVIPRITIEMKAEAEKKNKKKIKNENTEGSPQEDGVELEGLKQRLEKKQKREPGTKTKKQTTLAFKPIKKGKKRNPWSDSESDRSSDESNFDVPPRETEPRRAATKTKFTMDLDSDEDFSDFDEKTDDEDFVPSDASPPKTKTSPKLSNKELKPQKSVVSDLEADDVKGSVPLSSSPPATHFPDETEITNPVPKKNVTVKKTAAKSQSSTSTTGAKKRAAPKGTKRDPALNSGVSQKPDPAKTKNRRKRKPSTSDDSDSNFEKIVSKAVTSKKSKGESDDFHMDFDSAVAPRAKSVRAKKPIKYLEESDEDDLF
Summary of the method: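 Supercoiled pBR322 (200 ng) incubated with human topo IIα (1 unit) ± compound for 30 min at 30 °C. Buffer: 10 mM Tris-HCl pH 7.9, 50 mM NaCl, 50 mM KCl, 5 mM MgCl2, 1 mM EDTA, 1 mM ATP, BSA. Stopped with EDTA. 1% agarose gel run at 25 V for 4 h in TAE, ethidium bromide stain, supercoiled DNA quantified by UV imaging.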

[6] = target: T1, DNA topoisomerase 1 (Homo sapiens) (UniProt P11387); assay: Inhibition of recombinant human DNA topoisomerase-1-mediated relaxation of supercoiled DNA pBR322 at 100 uM after 7 hrs using ethidium bromide staining by agarose gel electrophoresis analysis
T1 sequence (whole entry): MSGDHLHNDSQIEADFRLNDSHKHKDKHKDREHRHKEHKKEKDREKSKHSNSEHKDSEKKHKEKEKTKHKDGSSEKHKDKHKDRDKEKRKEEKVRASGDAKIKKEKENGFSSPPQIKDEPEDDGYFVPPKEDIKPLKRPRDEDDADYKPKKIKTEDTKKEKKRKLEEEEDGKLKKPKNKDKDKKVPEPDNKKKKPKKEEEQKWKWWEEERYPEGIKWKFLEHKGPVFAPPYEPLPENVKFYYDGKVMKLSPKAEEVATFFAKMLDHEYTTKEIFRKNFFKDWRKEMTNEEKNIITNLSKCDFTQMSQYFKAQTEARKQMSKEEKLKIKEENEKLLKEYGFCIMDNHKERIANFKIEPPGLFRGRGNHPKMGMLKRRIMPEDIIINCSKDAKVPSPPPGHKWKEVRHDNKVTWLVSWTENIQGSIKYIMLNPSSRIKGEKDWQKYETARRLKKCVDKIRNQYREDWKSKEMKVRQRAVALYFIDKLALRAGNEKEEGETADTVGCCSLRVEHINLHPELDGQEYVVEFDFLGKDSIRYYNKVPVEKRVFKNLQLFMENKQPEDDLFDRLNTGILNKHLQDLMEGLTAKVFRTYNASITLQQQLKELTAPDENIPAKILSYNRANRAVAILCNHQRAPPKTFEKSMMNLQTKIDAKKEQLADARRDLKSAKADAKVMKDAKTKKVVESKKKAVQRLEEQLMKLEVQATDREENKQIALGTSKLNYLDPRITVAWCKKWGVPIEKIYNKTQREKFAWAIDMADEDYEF
Summary of the method: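 pBR322 (100 ng) incubated with recombinant human topo I (0.4 units) ± compound for 30 min at 37 °C. Buffer: 10 mM Tris-HCl pH 7.9, 150 mM NaCl, 0.1% BSA, 1 mM spermidine, 5% glycerol. Quenched with sarcosyl stop solution. 1% agarose gel run at 15 V for 7 h in TAE, ethidium bromide stain, supercoiled DNA quantified under UV.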

SMILES	IC50 ([1]; Homo sapiens, MCF-10A, 48 h) [µM]	IC50 ([2]; Homo sapiens, T47D, 48 h) [µM]	IC50 ([3]; Homo sapiens, HCT-15, 48 h) [µM]	IC50 ([2]; t47d) [µM]	IC50 ([4]; Homo sapiens, DU-145, 48 h) [µM]	IC50 ([3]; hct-15) [µM]	IC50 ([1]; mcf-10a) [µM]	inhibition [5]	inhibition [6]	IC50 ([4]; du-145) [µM]
COc1cc([C@@H]2c3cc4c(cc3[C@@H](O[C@@H]3O[C@@H]5CO[C@@H](C)O[C@H]5[C@H](O)[C@H]3O)[C@H]3COC(=O)[C@H]23)OCO4)cc(OC)c1O [ETOPOSIDE]	12.2	2.57	9.45							
Cc1ccc2cc(-c3cccs3)nc(N3CCN(C)CC3)c2c1	11.6			1.96	16.2	1.64				
c1csc(-c2cc3ccccc3c(N3CCCCC3)n2)c1				7.26		1.04				
Cc1ccc2c(N3CCOCC3)nc(-c3cccs3)cc2c1		6.76	7.58		> 50		> 50			
Cc1cccc2c(N=[N+]=[N-])nc(-c3cccs3)cc12	> 50	> 50	> 50		> 50			4.8%	2.1%	
Cc1ccc2cc(-c3cccs3)nc(N3CCCN(C)CC3)c2c1	20.6	1.32	1.5		14.7			8%	18.3%	
CCN1CCN(c2nc(-c3cccs3)cc3cc(C)ccc23)CC1	28.9			17.7		4.4				22.1
CCN1CCN(c2nc(-c3cccs3)cc3ccccc23)CC1								3.2% and 9.1%	2.6% and 15%	
Cc1ccc2cc(-c3cccs3)nc(N3CCOCC3)c2c1	35.6	6.38	7.58		47.3					
Cc1ccc2cc(-c3cccs3)nc(N3CCCCC3)c2c1	> 50			7.38	> 50	3.74				
Cc1ccc2c(N3CCCCC3)nc(-c3cccs3)cc2c1	> 50			2.56	> 50	5.45				
c1csc(-c2cc3ccccc3c(N3CCOCC3)n2)c1		14.8	14.7		47					
COc1cccc2c1C(=O)c1c(O)c3c(c(O)c1C2=O)C[C@@](O)(C(=O)CO)C[C@@H]3O[C@H]1C[C@H](N)[C@H](O)[C@H](C)O1 [DOXORUBICIN]	0.93	0.84			4.88					
CCN1CCN(c2nc(-c3cccs3)cc3ccc(C)cc23)CC1 [listing 1 of 2 here]				4.15	29.4	3.63	43.1			
CN1CCN(c2nc(-c3cccs3)cc3ccccc23)CC1								0%	80.8% and 97.5%	
CCN1CCN(c2nc(-c3cccs3)cc3ccc(C)cc23)CC1 [listing 2 of 2 here]	42.9	2.84				7.71				31.1
